Sampled rows, rich in hits. Any-hit rate of the full collection: about 3.1%.
FN deposition inh – inhibitors of fibronectin matrix deposition, primary screen, AH1F cells, Alexa488-fibronectin fluorescence, plate reader. AH1F fibroblasts, overnight. inhibition, % at 12.6 µM. 0.086% of 350,000 active. AID 743247, 2014;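 active = mean inhibition across replicates of 30% or more, regardless of how many single replicates reach that level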
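material = AH1F fibroblast monolayer depositing Alexa488-labelled fibronectin into matrix | amount = 10000 AH1F cells/well | buffer or medium = DMEM plus 2% serum, read in PBS | incubation = 1 h cell adhesion before compound, then overnight fibronectin incubation | detection = fluorescence at 485 nm excitation, 525 nm emission | evaluation = percent inhibition as loss of matrix-bound fibronectin fluorescence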
PGC1a acetyl inh – inhibitors of PGC1a acetylation signal, primary screen, cell-based, U2OS, AlphaScreen, inhibitor mode; AlphaScreen anti-acetyl-lysine; with virally co-expressed GCN5 acetyltransferase; inhibition, % at 15.6 µM; 0.17% of 350,000 active; AID 651687, 2012;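 active = every replicate shows inhibition of at least 40%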
Env fusion inh – inhibitors of HIV-1 Env-driven cell-cell fusion, primary screen, HeLa-JRFL effector, CEM21 target cells, luciferase. inhibition, % at 12.3 µM. 1.1% of 360,000 active;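 active = mean replicate inhibition score of at least 50 and every replicate individually at or above 50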
PAX8 inh HTS – inhibitors of PAX8-driven TPO luciferase reporter, primary screen, RMG-I cells, single concentration; SteadyGlo, 24 h; inhibition, % at 12.6 µM; 1.2% of 360,000 active;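 active = mean replicate inhibition at least 60% with every replicate also reaching 60%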;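 also: luciferase light reporting Pax8 driven TPO promoter activity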
EWS-Fli block – EWS/Fli-driven NR0B1 reporter inhibitors, primary screen, A673 cells, NR0B1 luciferase, luminescence, MLPCN library. viability-normalised. inhibition, % at 12.6 µM. 0.67% of 350,000 active;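 active = mean inhibition of at least 50% after viability correction, with every replicate also passing that limit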;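 also: firefly luciferase signal divided by Alamar Blue viability fluorescence both relative to DMSO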
FGF22 binding – binders of human FGF22 protein, primary screen, FGF22 synaptogenesis inhibitor project, biophysical, thermal shift, single point; recombinant FGF22 thermal shift, SYPRO orange fluorescence; percent of sucrose octasulfate shift, DMSO zero; Fibroblast growth factor 22 (Homo sapiens), Q9HCT0; 1.5% of 340,000 active; AID 651658, 2012; activity (Tm shift, normalised), % at 9.99 µM;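 active = mean Tm shift, scaled 0 neutral to 100 positive control, at about 1.3% or above, every replicate too, limit read from the data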
Target sequence (Q9HCT0 whole entry, looked up): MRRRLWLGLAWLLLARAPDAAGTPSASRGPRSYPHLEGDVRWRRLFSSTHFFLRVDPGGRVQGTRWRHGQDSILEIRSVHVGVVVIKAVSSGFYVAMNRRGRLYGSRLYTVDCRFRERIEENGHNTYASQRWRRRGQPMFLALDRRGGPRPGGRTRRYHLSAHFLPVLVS
Each line names hits and unclear results; the compound was inactive in the other large screens; ! = a repeat was not active; [ ] = another dose, or the depositor's remark.

O=C(CSc1nnc(NC(=O)c2ccccc2F)s1)NC1CCCC1	none (no result: PGC1a acetyl inh)
Cc1cccc(C)c1NC(=O)Nc1nc(C(N)c2ccccc2Cl)cs1 (stereo unspecified)	none (no result: PGC1a acetyl inh)
CSc1nsc(SCC(=O)Nc2ccccc2C(=O)O)n1	FGF22 binding 1.5 (no result: PGC1a acetyl inh)
CC(=O)Nc1cccc(NC(=O)CS(=O)(=O)c2cn(CC(=O)N3CCOCC3)c3ccccc23)c1	FGF22 binding 42.9
C[C@@H]1CN([C@@H](C)CO)C(=O)c2cc(Br)cnc2O[C@@H]1CN(C)C(=O)Nc1ccccc1	none (no result: PAX8 inh HTS)
C[C@@H]1CN([C@H](C)CO)C(=O)Cc2cc(NS(=O)(=O)c3cccs3)ccc2O[C@H]1CN(C)C(=O)Nc1ccccc1	none (no result: FN deposition inh)
CC(=O)Nc1nc(-c2ccc3c(c2)CCN3S(C)(=O)=O)cs1	none (no result: FN deposition inh)
NC(=O)c1oc2ccccc2c1NC(=O)c1ccc(F)cc1	none
C[C@@H]1CN([C@H](C)CO)C(=O)c2cc(N(C)C)ccc2O[C@H]1CN(C)C	none
COc1ccc([Si](C)(C)[C@H]2[C@H](CCO)O[C@@]3(C(=O)N4c5c(cc(OC)cc53)C(C)=CC4(C)C)[C@@H]2C)cc1	PAX8 inh HTS 102 (no result: FN deposition inh)
COc1ccc(C(=O)Nc2cccnc2Sc2ccc(Cl)cc2)cc1	FGF22 binding 29
C[C@H]1CCCCO[C@H](CN(C)C(=O)Nc2ccc(C(F)(F)F)cc2)[C@@H](C)CN([C@@H](C)CO)C(=O)c2cc(NS(=O)(=O)c3ccc(Cl)cc3)ccc2O1	PAX8 inh HTS 90.7 (no result: FN deposition inh)
Cc1cccc(NC(=O)CCCSc2nc3ccccc3[nH]2)c1	FGF22 binding 43
C[C@@H]1CN([C@@H](C)CO)C(=O)c2cc(NC(=O)CCC(F)(F)F)ccc2O[C@H]1CN(C)Cc1ccc(Oc2ccccc2)cc1	none (no result: FN deposition inh, PAX8 inh HTS)
C[C@H]1CCCCO[C@@H](CN(C)Cc2ccc(C(=O)O)cc2)[C@@H](C)CN([C@@H](C)CO)C(=O)c2cc(NS(=O)(=O)c3cn(C)cn3)ccc2O1	none (no result: FN deposition inh)
CCOCCCNC(=S)NCCCNc1nc2ccc(C)cc2cc1C#N	none (no result: PGC1a acetyl inh)
Cc1cc(C(=O)N/N=C/c2ccc[nH]2)n[nH]1	FGF22 binding 43 (no result: PGC1a acetyl inh)
COC(c1ccccc1)c1nnc(CCC(=O)N(C)C(C2CC2)C2CC2)o1 (stereo unspecified)	PGC1a acetyl inh inconclusive, FGF22 binding 44
CCCN(C)C[C@H]1Oc2cc(C3=CCCC3)ccc2S(=O)(=O)N([C@H](C)CO)C[C@H]1C	none (no result: FN deposition inh, PAX8 inh HTS, FGF22 binding)
O=C1C=CC(=O)C(CNc2ccc(C(=O)OCc3ccccc3)cc2)=C1	EWS-Fli block 59
C[C@H](CO)N1C[C@H](C)[C@H](CN(C)S(=O)(=O)c2ccc(F)cc2)Oc2ccc(NC(=O)Nc3ccccc3)cc2CC1=O	Env fusion inh 55[16.7 µM] (no result: FN deposition inh, FGF22 binding)
N#CC1=C(N)NC(SCC(=O)Nc2ccccc2)=C(C#N)C12CCCCC2	Env fusion inh 113 (no result: EWS-Fli block, FGF22 binding)
C[C@H](CO)N1C[C@H](C)[C@@H](CN(C)C(=O)Nc2ccc3c(c2)OCO3)Oc2ccc(NC(=O)CCCN(C)C)cc2C1=O	none (no result: Env fusion inh)
Cc1ccc(S(=O)(=O)N(C)C[C@@H]2Oc3ccc(NC(=O)Cn4cnnn4)cc3CC(=O)N([C@H](C)CO)C[C@@H]2C)cc1	Env fusion inh 89[16.7 µM] (no result: FN deposition inh)
COc1cccc(C(=O)NCC2(c3ccccc3)CCCC2)c1	FGF22 binding 43 (no result: PGC1a acetyl inh)
CCC(C)(C)C(=O)O[C@H]1C[C@@H](C)C=C2C=C[C@H](C)[C@H](CC[C@@H]3C[C@@H](O)CC(=O)O3)[C@H]21	Env fusion inh 67
CC(=O)c1ccc(Nc2nc(-c3sc(C)nc3C)cs2)cc1	EWS-Fli block 65.7
CC(=O)N(C)C[C@H]1Oc2cc(C3=CCCC3)ccc2S(=O)(=O)N([C@@H](C)CO)C[C@H]1C	none (no result: PAX8 inh HTS)
S=C1NCCOCCOCCOCCOCCNC(=S)N2CCOCCOCCN1CCOCC2	none
COc1ccc(S(=O)(=O)Nc2ccc3c(c2)C(=O)N([C@@H](C)CO)C[C@@H](C)[C@@H](CN(C)C(=O)Nc2ccc(C(F)(F)F)cc2)O3)cc1	none (no result: PAX8 inh HTS)
CCNC(=O)c1cc2c(c(-c3cccc(-c4ccncc4)c3)n1)[C@H](CCO)N(S(=O)(=O)CC)C2	EWS-Fli block 54.9 (no result: PAX8 inh HTS)
COc1ccc(C(C)(O)c2nc(-c3ccc(F)cc3OC)cs2)cc1 (stereo unspecified)	EWS-Fli block 57.7 (no result: PGC1a acetyl inh)
O=C1c2cccc3c([N+](=O)[O-])ccc(c23)C(=O)N1Cc1cccnc1	none
Cc1cccc(NC2=C/C(=N/S(=O)(=O)c3cccs3)c3ccccc3C2=O)c1	Env fusion inh 75.6 (no result: PGC1a acetyl inh, EWS-Fli block, FGF22 binding)
O=[N+]([O-])c1ccc(NS(=O)(=O)N2CCOCC2)cc1	none
NC(=O)c1ccccc1NC(=O)CSc1nc2ccccc2c(=O)[nH]1	none (no result: FN deposition inh, PGC1a acetyl inh)
COc1ccccc1N1CCN(/N=C/c2cccc(O)c2)CC1	FGF22 binding 44 (no result: PGC1a acetyl inh)
COc1ccc(S(=O)(=O)N(C)C[C@@H]2Oc3cc(C4=CCCC4)ccc3S(=O)(=O)N([C@H](C)CO)C[C@H]2C)cc1	none (no result: PAX8 inh HTS)
CS(=O)(=O)c1ccc(C(=O)OCC(=O)NCc2cccs2)cc1[N+](=O)[O-]	PAX8 inh HTS 101
COC(=O)[C@]12CCCCC=C1N(Cc1cccc3ccccc13)C(=O)[C@H](CC(=O)N1CCCC1)C2	none (no result: PGC1a acetyl inh)
COCc1cc(C)nc(OCC(=O)N/N=C/c2ccc(O)cc2O)c1C#N	FGF22 binding 44 (no result: PGC1a acetyl inh)
Cc1cccc(Nc2nc(N)c([N+](=O)[O-])c(NCc3ccco3)n2)c1	none (no result: PGC1a acetyl inh, Env fusion inh)
O=C(C1CC1)N1C[C@@H]2N[C@H](C1)C2c1ccc(-c2ccccc2F)cc1 (stereo partly specified)	PAX8 inh HTS 87.2! (no result: Env fusion inh, FGF22 binding)
C[C@@H]1CN([C@@H](C)CO)C(=O)c2cc(NC(=O)Nc3ccccc3)ccc2O[C@H]1CN(C)Cc1ccc(C(=O)O)cc1	none (no result: FN deposition inh, Env fusion inh)
COc1ccc(N2CCN(C(=O)CSc3nnc(-c4cc5ccccc5cc4O)n3C)CC2)cc1	Env fusion inh 77 (no result: EWS-Fli block, FGF22 binding)
C[C@H](CO)N1C[C@H](C)[C@@H](CN(C)C(=O)NC2CCCCC2)Oc2c(NC(=O)C3CCOCC3)cccc2C1=O	none
COc1cccc(/C=N/NC(=O)C(=O)N/N=C/c2cccc(OC)c2OC)c1OC	none (no result: PGC1a acetyl inh, Env fusion inh)
CCn1c2ccccc2c2cc(Nc3cc(C)nc4ncnn34)ccc21	PAX8 inh HTS 96, EWS-Fli block 64
CCCC#Cc1ccc([C@H]2[C@@H](CO)N(S(=O)(=O)c3cccc(F)c3)[C@H]2C#N)cc1	none
O=C(CNCC1CCCCC1)Nc1ccccc1N1CCCCC1	Env fusion inh 74.7 (no result: EWS-Fli block, FGF22 binding)
CCC(Sc1nc2ccsc2c(=O)n1-c1ccc(Cl)c(C)c1)C(=O)NCc1ccco1 (stereo unspecified)	Env fusion inh 65.4 (no result: PGC1a acetyl inh, PAX8 inh HTS, EWS-Fli block, FGF22 binding)

Screens deposited in PubChem BioAssay by Broad Institute.
